Experimental data as given in ChEMBL document CHEMBL1153264, “(1,2,3-Triazol-4-yl)benzenamines: synthesis and activity against VEGF receptors 1 and 2” (Bioorg Med Chem Lett, 2009).

Assays:
[1] = molecular target: T1, Vascular endothelial growth factor receptor 2 (Homo sapiens, UniProt P35968); test: Inhibition of VEGFR2 by HTRF assay in presence of 2 uM ATP
Procedure, shortened: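 HTRF kinase assay with KDR enzyme (3–4 ng) and biotinylated pGAT substrate. ATP added to start, 45 min at RT. Stopped with EDTA/KF buffer plus Eu-cryptate anti-phosphotyrosine antibody, 2 h RT, then HTRF read. IC50 from 10-point log concentration curves, mean of at least two duplicate runs.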

[2] = molecular target: Vascular endothelial growth factor receptor 1 (Homo sapiens, UniProt P17948); test: Inhibition of VEGFR1 by HTRF assay
[3] = molecular target: T1, Vascular endothelial growth factor receptor 2; test: Inhibition of VEGF-induced phosphorylation of VEGFR2 by cell-based ELISA
[4] = molecular target: Insulin-like growth factor 1 receptor (Homo sapiens) (UniProt P08069); test: Inhibition of IGF1R at 10 uM
Sequence of Insulin-like growth factor 1 receptor (Homo sapiens) (P08069 31-736 limits assumed): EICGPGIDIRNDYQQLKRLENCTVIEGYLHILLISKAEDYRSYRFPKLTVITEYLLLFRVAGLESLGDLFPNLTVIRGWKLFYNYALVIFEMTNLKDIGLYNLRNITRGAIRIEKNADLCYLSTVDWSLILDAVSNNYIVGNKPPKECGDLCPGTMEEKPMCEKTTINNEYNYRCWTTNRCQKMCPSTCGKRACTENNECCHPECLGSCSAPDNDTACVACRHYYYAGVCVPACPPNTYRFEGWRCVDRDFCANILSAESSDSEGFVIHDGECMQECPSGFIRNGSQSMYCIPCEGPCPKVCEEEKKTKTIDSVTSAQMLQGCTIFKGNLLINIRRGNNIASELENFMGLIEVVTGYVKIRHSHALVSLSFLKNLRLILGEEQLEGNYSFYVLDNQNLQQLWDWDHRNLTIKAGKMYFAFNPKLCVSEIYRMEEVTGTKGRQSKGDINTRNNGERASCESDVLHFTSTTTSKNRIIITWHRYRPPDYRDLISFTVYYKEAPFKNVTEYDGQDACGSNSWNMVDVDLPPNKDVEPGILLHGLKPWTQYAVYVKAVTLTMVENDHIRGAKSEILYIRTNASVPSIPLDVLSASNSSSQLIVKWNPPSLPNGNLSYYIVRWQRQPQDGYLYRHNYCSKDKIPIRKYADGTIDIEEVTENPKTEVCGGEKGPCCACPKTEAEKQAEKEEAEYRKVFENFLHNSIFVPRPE
Sequence of Insulin-like growth factor 1 receptor (Homo sapiens) (P08069 741-1367 limits assumed): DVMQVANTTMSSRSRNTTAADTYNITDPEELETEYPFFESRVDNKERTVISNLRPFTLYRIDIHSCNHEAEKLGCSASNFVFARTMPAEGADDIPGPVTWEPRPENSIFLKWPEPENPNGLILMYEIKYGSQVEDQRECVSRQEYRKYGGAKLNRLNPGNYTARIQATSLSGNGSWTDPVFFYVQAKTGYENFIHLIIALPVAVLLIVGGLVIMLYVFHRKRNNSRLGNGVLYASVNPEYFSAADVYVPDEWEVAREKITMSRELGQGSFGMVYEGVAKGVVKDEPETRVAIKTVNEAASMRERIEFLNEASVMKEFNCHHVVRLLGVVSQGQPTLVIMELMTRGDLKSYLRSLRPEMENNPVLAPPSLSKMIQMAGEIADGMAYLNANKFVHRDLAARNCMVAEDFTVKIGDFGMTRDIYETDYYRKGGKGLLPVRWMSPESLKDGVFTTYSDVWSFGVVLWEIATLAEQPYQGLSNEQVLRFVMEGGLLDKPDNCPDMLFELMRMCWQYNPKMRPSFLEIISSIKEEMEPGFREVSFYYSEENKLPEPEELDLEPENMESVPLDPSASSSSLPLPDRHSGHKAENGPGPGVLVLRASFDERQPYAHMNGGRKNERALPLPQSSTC

[5] = molecular target: Insulin receptor (Homo sapiens) (UniProt P06213); test: Inhibition of IR at 10 uM
[6] = molecular target: Fibroblast growth factor receptor 1 (Homo sapiens) (UniProt P11362); test: Inhibition of FGFR1 at 10 uM
[7] = molecular target: Receptor-type tyrosine-protein kinase FLT3 (Homo sapiens) (UniProt P36888); test: Inhibition of Flt3 at 10 uM
[8] = molecular target: Epidermal growth factor receptor (Homo sapiens) (UniProt P00533); test: Inhibition of EGFR at 10 uM
Sequence of Epidermal growth factor receptor (Homo sapiens) (P00533 whole entry): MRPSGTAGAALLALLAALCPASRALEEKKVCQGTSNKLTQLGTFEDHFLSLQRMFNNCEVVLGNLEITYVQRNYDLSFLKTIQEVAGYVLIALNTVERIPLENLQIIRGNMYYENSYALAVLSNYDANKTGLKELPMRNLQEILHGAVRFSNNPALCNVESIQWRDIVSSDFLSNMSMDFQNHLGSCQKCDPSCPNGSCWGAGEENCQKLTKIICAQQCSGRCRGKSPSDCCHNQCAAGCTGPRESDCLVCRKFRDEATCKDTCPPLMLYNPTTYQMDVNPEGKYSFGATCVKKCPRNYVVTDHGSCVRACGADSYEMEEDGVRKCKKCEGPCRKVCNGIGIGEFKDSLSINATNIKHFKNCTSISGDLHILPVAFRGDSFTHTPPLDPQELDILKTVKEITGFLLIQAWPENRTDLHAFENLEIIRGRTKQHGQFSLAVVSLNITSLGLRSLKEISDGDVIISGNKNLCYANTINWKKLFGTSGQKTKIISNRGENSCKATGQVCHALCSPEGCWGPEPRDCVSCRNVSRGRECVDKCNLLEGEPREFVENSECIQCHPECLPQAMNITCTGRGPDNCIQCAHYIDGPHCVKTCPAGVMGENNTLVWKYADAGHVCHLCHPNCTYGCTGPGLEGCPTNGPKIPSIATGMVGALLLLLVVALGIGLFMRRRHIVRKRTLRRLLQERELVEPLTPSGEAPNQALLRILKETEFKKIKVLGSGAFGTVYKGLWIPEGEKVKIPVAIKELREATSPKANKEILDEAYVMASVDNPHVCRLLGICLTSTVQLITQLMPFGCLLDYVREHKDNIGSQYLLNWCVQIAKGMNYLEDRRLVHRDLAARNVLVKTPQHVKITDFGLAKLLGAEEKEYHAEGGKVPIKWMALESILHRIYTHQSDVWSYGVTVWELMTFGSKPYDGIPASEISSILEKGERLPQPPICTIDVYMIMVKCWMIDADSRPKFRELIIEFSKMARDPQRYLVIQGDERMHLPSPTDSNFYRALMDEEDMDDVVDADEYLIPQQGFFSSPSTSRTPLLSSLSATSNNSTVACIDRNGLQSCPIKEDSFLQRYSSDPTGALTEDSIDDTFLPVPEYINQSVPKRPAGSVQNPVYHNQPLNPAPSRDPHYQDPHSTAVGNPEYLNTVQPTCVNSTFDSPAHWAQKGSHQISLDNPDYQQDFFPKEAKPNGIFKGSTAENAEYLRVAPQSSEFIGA

[9] = molecular target: Receptor tyrosine-protein kinase erbB-2 (Homo sapiens) (UniProt P04626); test: Inhibition of ErbB2 at 10 uM
[10] = molecular target: Hepatocyte growth factor receptor (Homo sapiens) (UniProt P08581); test: Inhibition of c-Met at 10 uM
Sequence of Hepatocyte growth factor receptor (Homo sapiens) (P08581 whole entry): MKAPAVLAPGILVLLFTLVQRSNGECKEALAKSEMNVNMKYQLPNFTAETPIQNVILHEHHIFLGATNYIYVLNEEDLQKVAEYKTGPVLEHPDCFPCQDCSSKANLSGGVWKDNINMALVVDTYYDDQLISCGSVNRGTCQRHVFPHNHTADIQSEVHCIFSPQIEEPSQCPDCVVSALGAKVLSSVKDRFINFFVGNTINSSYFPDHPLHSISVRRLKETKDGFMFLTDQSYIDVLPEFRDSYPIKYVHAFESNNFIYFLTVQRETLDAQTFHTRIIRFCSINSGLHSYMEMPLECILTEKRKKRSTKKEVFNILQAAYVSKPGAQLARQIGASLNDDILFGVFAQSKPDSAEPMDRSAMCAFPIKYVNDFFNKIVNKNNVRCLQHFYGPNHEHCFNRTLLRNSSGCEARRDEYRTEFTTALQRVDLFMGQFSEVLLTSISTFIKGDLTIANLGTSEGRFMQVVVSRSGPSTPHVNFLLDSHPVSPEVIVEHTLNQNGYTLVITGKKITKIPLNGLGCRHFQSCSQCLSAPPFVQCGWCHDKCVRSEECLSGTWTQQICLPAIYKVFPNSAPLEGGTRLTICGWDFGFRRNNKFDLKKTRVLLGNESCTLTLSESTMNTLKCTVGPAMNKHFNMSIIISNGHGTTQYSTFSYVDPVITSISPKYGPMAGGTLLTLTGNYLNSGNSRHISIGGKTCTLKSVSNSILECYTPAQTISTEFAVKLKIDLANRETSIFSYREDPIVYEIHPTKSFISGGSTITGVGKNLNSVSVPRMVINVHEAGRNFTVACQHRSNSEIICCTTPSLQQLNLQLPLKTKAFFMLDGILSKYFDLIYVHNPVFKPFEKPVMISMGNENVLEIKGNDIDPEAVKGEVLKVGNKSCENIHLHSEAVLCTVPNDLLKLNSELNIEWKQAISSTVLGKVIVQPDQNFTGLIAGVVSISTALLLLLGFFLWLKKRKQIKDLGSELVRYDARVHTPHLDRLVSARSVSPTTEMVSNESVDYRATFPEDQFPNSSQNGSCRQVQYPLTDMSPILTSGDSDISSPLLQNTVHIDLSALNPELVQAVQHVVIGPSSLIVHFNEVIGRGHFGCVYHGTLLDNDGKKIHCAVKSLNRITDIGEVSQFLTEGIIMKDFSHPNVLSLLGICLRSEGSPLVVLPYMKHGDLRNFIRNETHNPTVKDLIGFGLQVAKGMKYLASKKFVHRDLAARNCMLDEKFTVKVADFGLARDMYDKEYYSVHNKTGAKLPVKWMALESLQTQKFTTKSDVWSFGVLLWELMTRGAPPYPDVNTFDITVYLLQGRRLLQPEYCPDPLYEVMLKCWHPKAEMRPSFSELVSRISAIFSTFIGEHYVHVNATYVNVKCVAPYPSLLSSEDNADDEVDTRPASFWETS

[11] = molecular target: Macrophage-stimulating protein receptor (Homo sapiens) (UniProt Q04912); test: Inhibition of Ron at 10 uM
[12] = Inhibition of PKA at 10 uM
[13] = molecular target: Glycogen synthase kinase-3 beta (Homo sapiens) (UniProt P49841); test: Inhibition of GSK3-beta at 10 uM
Sequence of Glycogen synthase kinase-3 beta (Homo sapiens) (P49841 whole entry, looked up, the tested form may be a part): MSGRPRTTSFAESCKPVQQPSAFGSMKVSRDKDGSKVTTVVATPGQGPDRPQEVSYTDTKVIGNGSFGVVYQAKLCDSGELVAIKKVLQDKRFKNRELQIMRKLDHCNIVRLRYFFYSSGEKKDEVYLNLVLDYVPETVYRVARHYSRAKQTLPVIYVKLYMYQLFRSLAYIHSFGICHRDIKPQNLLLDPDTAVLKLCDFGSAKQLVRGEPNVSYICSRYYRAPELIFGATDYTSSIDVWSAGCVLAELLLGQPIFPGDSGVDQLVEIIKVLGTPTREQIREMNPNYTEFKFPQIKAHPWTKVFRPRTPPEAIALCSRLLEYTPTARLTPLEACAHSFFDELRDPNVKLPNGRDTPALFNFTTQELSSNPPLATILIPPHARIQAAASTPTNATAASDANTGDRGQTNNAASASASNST

[14] = molecular target: Bcr/Abl fusion protein (Homo sapiens) (UniProt P00519+P11274); test: Inhibition of Bcr-Abl at 10 uM; type: protein assay
[15] = Inhibition of Bcr-Abl T315 mutant at 10 uM
[16] = molecular target: Cyclin-dependent kinase 1 (Homo sapiens) (UniProt P06493); test: Inhibition of Cdk1 at 10 uM
[17] = molecular target: Cyclin-dependent kinase 2 (Homo sapiens) (UniProt P24941); test: Inhibition of Cdk2 at 10 uM
[18] = molecular target: Proto-oncogene tyrosine-protein kinase Src (Homo sapiens) (UniProt P12931); test: Inhibition of Src at 10 uM
Sequence of Proto-oncogene tyrosine-protein kinase Src (Homo sapiens) (P12931 2-536 limits assumed): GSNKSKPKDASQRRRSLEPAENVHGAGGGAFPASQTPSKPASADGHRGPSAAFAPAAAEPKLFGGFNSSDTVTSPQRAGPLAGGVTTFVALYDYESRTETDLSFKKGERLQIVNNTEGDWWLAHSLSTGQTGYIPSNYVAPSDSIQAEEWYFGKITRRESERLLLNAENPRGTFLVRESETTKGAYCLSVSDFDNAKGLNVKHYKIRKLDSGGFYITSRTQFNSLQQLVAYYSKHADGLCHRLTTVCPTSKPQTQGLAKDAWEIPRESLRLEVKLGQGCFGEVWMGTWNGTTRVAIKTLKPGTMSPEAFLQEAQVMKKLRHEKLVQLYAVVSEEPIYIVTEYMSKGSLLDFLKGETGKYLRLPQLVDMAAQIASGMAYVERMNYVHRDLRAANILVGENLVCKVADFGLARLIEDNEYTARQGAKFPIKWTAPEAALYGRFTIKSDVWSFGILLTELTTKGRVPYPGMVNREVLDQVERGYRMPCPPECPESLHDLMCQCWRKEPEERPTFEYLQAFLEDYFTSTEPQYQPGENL

[19] = molecular target: T2, Aurora kinase A (Homo sapiens) (UniProt O14965); test: Inhibition of Aurora A at 10 uM
T2 sequence (whole entry): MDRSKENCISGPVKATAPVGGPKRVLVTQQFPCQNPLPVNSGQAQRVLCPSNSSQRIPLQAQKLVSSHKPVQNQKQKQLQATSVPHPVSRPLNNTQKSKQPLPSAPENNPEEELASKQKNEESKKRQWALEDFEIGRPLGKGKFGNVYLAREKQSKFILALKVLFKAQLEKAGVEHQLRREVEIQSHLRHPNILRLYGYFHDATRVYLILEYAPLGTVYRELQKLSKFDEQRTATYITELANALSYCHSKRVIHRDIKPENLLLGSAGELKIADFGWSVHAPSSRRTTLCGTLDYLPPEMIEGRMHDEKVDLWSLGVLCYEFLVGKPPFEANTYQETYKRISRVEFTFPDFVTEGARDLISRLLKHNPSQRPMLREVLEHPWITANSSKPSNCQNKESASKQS

[20] = molecular target: Aurora kinase B (Homo sapiens) (UniProt Q96GD4); test: Inhibition of Aurora B at 10 uM
[21] = molecular target: Serine/threonine-protein kinase PLK1 (Homo sapiens) (UniProt P53350); test: Inhibition of Plk1 at 10 uM

| Compound | IC50 [1] [µM] | IC50 [2] [µM] | IC50 [3] [µM] | inhibition [4] [%] | inhibition [5] [%] | inhibition [6] [%] | inhibition [7] [%] | inhibition [8] [%] | inhibition [9] [%] | inhibition [10] [%] | inhibition [11] [%] | inhibition [12] [%] | inhibition [13] [%] | inhibition [14] [%] | inhibition [15] [%] | inhibition [16] [%] | inhibition [17] [%] | inhibition [18] [%] | inhibition [19] [%] | inhibition [20] [%] | also measured |
| --- | --- | --- | --- | --- | --- | --- | --- | --- | --- | --- | --- | --- | --- | --- | --- | --- | --- | --- | --- | --- | --- |
| Clc1cccc(-n2cc(-c3ccccc3NCc3ccc4c(c3)OCO4)nn2)c1 | > 10 | > 10 | > 10 | < 30 | < 30 | < 30 | < 30 | < 30 | < 30 | < 30 | < 30 | < 30 | < 30 | < 30 | < 30 | < 30 | < 30 | < 30 | < 30 | < 30 | inhibition [21]: < 30% |
| Clc1ccc(-n2cc(-c3ccccc3NCc3ccncc3)nn2)cc1Cl | 0.63 | 0.65 | 1.47 | < 30 | < 30 | < 30 | < 30 | < 30 | < 30 | < 30 | < 30 | < 30 | < 30 | < 30 | < 30 | < 30 | < 30 | < 30 | < 30 | < 30 | inhibition [21]: < 30% |
| FC(F)(F)Oc1ccc(-n2cc(-c3ccccc3NCc3ccncc3)nn2)cc1 | 1.22 | 1.13 | 3.11 | < 30 | < 30 | < 30 | < 30 | < 30 | < 30 | < 30 | < 30 | < 30 | < 30 | < 30 | < 30 | < 30 | < 30 | < 30 | < 30 | < 30 | inhibition [21]: < 30% |
| FC(F)(F)c1cccc(-n2cc(-c3ccccc3NCc3cccnc3)nn2)c1 | > 10 | > 10 | > 10 | < 30 | < 30 | < 30 | < 30 | < 30 | < 30 | < 30 | < 30 | < 30 | < 30 | < 30 | < 30 | < 30 | < 30 | < 30 | < 30 | < 30 | inhibition [21]: < 30% |
| Clc1cccc(-n2cc(-c3ccccc3NCc3ccccn3)nn2)c1 | > 10 | > 10 | > 10 | < 30 | < 30 | < 30 | < 30 | < 30 | < 30 | < 30 | < 30 | < 30 | < 30 | < 30 | < 30 | < 30 | < 30 | < 30 | < 30 | < 30 | inhibition [21]: < 30% |
| Clc1cccc(-n2cc(-c3ccccc3NCc3cccnc3)nn2)c1 | 4.23 | > 10 | > 10 | < 30 | < 30 | < 30 | < 30 | < 30 | < 30 | < 30 | < 30 | < 30 | < 30 | < 30 | < 30 | < 30 | < 30 | < 30 | < 30 | < 30 | inhibition [21]: < 30% |

More lines, in order of falling IC50 [1], values ahead:

| IC50 [1] [µM] | IC50 [2] [µM] | IC50 [3] [µM] | inhibition [4] [%] | inhibition [5] [%] | inhibition [6] [%] | inhibition [7] [%] | inhibition [8] [%] | inhibition [9] [%] | inhibition [10] [%] | inhibition [11] [%] | inhibition [12] [%] | inhibition [13] [%] | inhibition [14] [%] | inhibition [15] [%] | inhibition [16] [%] | inhibition [17] [%] | inhibition [18] [%] | inhibition [19] [%] | inhibition [20] [%] | Compound | also measured |
| --- | --- | --- | --- | --- | --- | --- | --- | --- | --- | --- | --- | --- | --- | --- | --- | --- | --- | --- | --- | --- | --- |
| 0.77 | 0.64 | 1.19 | < 30 | < 30 | < 30 | < 30 | < 30 | < 30 | < 30 | < 30 | < 30 | < 30 | < 30 | < 30 | < 30 | < 30 | < 30 | < 30 | < 30 | c1ccc(-c2cn(-c3ccc4ccccc4n3)nn2)c(NCc2ccncc2)c1 | inhibition [21]: < 30% |
| 0.61 | 0.53 | 1.63 | < 30 | < 30 | < 30 | < 30 | < 30 | < 30 | < 30 | < 30 | < 30 | < 30 | < 30 | < 30 | < 30 | < 30 | < 30 | < 30 | < 30 | CC(C)(C)c1ccc(-n2cc(-c3ccccc3NCc3ccncc3)nn2)cc1 | inhibition [21]: < 30% |
| 0.39 | 0.13 | 0.27 | < 30 | < 30 | < 30 | < 30 | < 30 | < 30 | < 30 | < 30 | < 30 | < 30 | < 30 | < 30 | < 30 | < 30 | < 30 | < 30 | < 30 | Clc1ccc(-n2cc(-c3ccccc3NCc3ccncc3)nn2)cc1 | inhibition [21]: < 30% |
| 0.27 | 0.25 | 0.33 | < 30 | < 30 | < 30 | < 30 | < 30 | < 30 | < 30 | < 30 | < 30 | < 30 | < 30 | < 30 | < 30 | < 30 | < 30 | < 30 | < 30 | CC(C)(C)c1cccc(-n2cc(-c3ccccc3NCc3ccncc3)nn2)c1 | inhibition [21]: < 30% |
| 0.14 | 0.11 | 0.18 | < 30 | < 30 | < 30 | < 30 | < 30 | < 30 | < 30 | < 30 | < 30 | < 30 | < 30 | < 30 | < 30 | < 30 | < 30 | < 30 | < 30 | Cc1ccc(-n2cc(-c3ccccc3NCc3ccncc3)nn2)cc1C(F)(F)F | inhibition [21]: < 30% |
